Hits are enriched below; roughly 3.3% of the tested compounds scored in any of these assays.
SENP8 block-1 – blocks the human protease SENP8. Q96LD8. actives 1.2% (n = 330,000). inhibition, % at 10 µM. AID 2540. purified SENP8, Z-RLRGG-aminoluciferin cleavage, luminescence; in the data active = inhibition above about 50%
SENP7 inh – blocks the human protease SENP7 | Q9BQF6 | recombinant SENP7, Z-RLRGG-aminoluciferin luminescence, 40 min | inhibition, % at 5 µM | actives 1.5% (n = 330,000) | AID 434973;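 active = inhibition above about 50% at the single test dose, limit read from the data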
SENP8 block-2 – blocks human SENP8 cleavage of Nedd8 substrate. actives 0.64% (n = 360,000). AID 602440. inhibition, % at 20 µM. recombinant SENP8, Nedd8 substrate fluorescence. Q96LD8; in the data active = inhibition mostly above about 40%, no sharp cut-off; inactive = mostly below about 27%
SENP1 inh – blocks the human SENP1 SUMO protease catalytic domain | actives 0.21% (n = 360,000) | AID 624204 | Q9P0U3 | inhibition, % at 10 µM | recombinant SENP1 catalytic domain, CyPet-SUMO1-YPet FRET cleavage;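 active = inhibition at least 30% at 10 µM, raw YFP signal under a set limit, fluorescence ratio 0.5 to 1.5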
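Test system: recombinant human SENP1 catalytic domain, His6-tagged / Medium: pH 8 Tris buffer with EDTA, NaCl, BME, BSA, NP40, catalase / Also added: SUMO1 FRET substrate flanked by Cypet and Ypet, 25 nM / Times: 50 min reaction at room temperature / Signal: FRET, CFP and YFP emission / Control set: no-enzyme low control and enzyme-plus-DMSO high control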
SENP6 inh – inhibitors of human SENP6 protease; AID 2599; inhibition, % at 10 µM; Recombinant SENP6 catalytic domain, aminoluciferin luminescence; actives 1.8% (n = 330,000);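 active = inhibition above about 50% at the single tested dose, limit read from the data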
Target sequence (Q9GZR1 628-1112 limits assumed): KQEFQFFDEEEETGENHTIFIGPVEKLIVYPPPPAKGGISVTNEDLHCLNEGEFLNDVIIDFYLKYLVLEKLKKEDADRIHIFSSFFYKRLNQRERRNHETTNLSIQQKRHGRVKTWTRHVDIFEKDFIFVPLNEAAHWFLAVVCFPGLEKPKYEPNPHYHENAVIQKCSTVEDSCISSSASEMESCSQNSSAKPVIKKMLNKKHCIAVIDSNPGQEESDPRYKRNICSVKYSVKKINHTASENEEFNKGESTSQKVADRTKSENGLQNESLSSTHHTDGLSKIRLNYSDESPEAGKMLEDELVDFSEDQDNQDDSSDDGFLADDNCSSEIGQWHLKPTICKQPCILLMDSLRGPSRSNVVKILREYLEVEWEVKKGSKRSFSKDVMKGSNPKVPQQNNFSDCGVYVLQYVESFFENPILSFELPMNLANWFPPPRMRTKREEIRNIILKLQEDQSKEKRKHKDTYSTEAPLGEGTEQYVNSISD
NRP1-CendR mod – modulators of CendR peptide binding to human neuropilin-1. actives 0.85% (n = 360,000). inhibition, % at 25 µM. FAM-RPARPAR peptide binding to NRP-1, fluorescence polarization;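 active = inhibition or corrected inhibition above about 18%, plus a signal ratio from 0.5 to 1.5, limit read from the data, passing the limit was not always enough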
SENP8 conf – SENP8 (human) inhibition, single concentration confirmation | shares compounds with SENP8 block-2 | purified SENP8, Nedd8-AMC/pro-Nedd8 cleavage fluorescence, 30 min | inhibition, % at 25 µM | actives 15% (n = 1,400); in the data active = inhibition mostly above about 39%, no sharp cut-off; inactive = mostly below about 34%
Of the large screens only hits and unclear results are named; the others gave an inactive call (follow-up assays come after a bar, where shown).

CC(=O)c1c(O)cc(O)c(C(C)=O)c1O	SENP8 block-2 45 | SENP8 conf inactive
C=C(C)Cn1c(NCCOC)nc2c1c(=O)[nH]c(=O)n2C	SENP8 block-2 40 | SENP8 conf inactive
CC(C)N(Cc1cnn(C)c1)Cc1nc(Cc2ccccc2Cl)no1	SENP8 block-2 47.0 | SENP8 conf inactive
C(=N\NC(=Nc1ccccc1)c1ccccn1)/c1ccccn1	SENP8 block-2 40 | SENP8 conf inactive
Cc1ccc2sc(C)cc(=O)c2c1	none (no result: SENP8 block-1, SENP7 inh, SENP6 inh)
Cc1ccc(NC(=O)c2ccc(Nc3c([N+](=O)[O-])cc([N+](=O)[O-])cc3[N+](=O)[O-])cc2)cc1	SENP8 block-2 42 | SENP8 conf inactive
NNc1nnc2c3cc(F)ccc3n(Cc3ccccc3)c2n1	SENP8 block-2 37 | SENP8 conf inactive
Brc1cc2c(cc1-c1nc3ccccc3s1)OCO2	none
CC(=O)NC(c1cccc(F)c1)c1nc(-c2cccc(C(=O)O)c2)cs1 (configuration not stated)	none (no result: SENP8 block-1, SENP7 inh, SENP6 inh)
O=C1CCN(CCc2ccccc2)CCN1[C@H](COc1ccccc1)Cc1ccccc1	none
Cc1c(NC(=S)N/N=C/C=C/c2ccccc2)c(=O)n(-c2ccccc2)n1C	none
CCN(C[C@H]1N[C@@](Cc2ccccc2)(C(=O)OC)[C@H]2C(=O)N(C)C(=O)[C@@H]12)C(=O)COc1ccccc1	none
O=C(NCCc1ccc(Cl)cc1)C1CCC(=O)N(C2CCCCCC2)C1 (configuration not stated)	none
CC(=O)Nc1ccc(C(C)=NNC(=O)C2CCCC2)cc1	none (no result: SENP8 block-1, SENP7 inh, SENP6 inh)
CCN(CC)C(=O)Cc1ccccc1	SENP8 block-2 42.4 | SENP8 conf inactive
COCCCN1C(=O)C(CC(=O)NC2CCCCC2)CC(C(=O)N2CCCCCC2)=C1C (configuration not stated)	none (no result: SENP8 block-1, SENP7 inh, SENP6 inh)
COc1cccc(CSC(C(=O)O)c2ccccc2)c1 (configuration not stated)	none (no result: SENP8 block-1, SENP7 inh, SENP6 inh)
CCCCCCCCN1C(=O)[C@H](CC(=O)NCc2cccc(C(F)(F)F)c2)C[C@@]2(C(=O)OC)CCCCC=C12	none (no result: SENP8 block-1, SENP7 inh, SENP6 inh)
Cc1ccccc1S(=O)(=O)Cc1ccc(C(=O)NCc2ccccc2)o1	none
CCOC(=O)c1ccc(N2C(=O)Cc3ccccc3C2=O)cc1	SENP8 block-2 63 | SENP8 conf 27
CCNC(=O)O/N=C1\CCCCC1c1ccc([N+](=O)[O-])cc1[N+](=O)[O-] (configuration not stated)	SENP8 block-2 41 | SENP8 conf 48
CCOC(=O)COc1ccc(/C=C2/SC(=Nc3ccccc3)N(Cc3cccnc3)C2=O)cc1OC	SENP8 block-2 43 | SENP8 conf inactive
O=C(c1cccs1)N1CCN(c2nc3c(F)cc(F)cc3s2)CC1	none
CCc1nc2c(OCc3ccccc3)cccn2c1N(C)C(=O)C(C)C	none (no result: SENP8 block-1, SENP7 inh, SENP6 inh)
O=C(Nc1ccc(S(=O)(=O)NCc2ccccc2)cc1)c1ccc(Br)o1	none
CC(C)NC(=O)c1c(CSc2ccc(Cl)cc2)noc1C(=O)NCc1ccccc1	none
C[C@@H]1CN(c2nc3nonc3nc2N2CCSCC2)C[C@H](C)O1	SENP8 block-2 40.6 | SENP8 conf inactive
Cc1ccc(S(=O)(=O)N2CCCCC2)cc1NS(=O)(=O)c1ccccc1F	none
Cn1c(=O)c(Nc2ccc(O)cc2)c2c3c(cccc31)C(=O)c1ccccc1-2	SENP8 block-2 45, NRP1-CendR mod 81 | SENP8 conf inactive
COc1ccc(-c2nnc(SC)nc2-c2ccc(OC)c([N+](=O)[O-])c2)cc1[N+](=O)[O-]	SENP8 block-2 49 | SENP8 conf inactive
COc1c(OC)c(O)c2c(=O)c(O)c(-c3ccccc3)oc2c1OC	SENP8 block-2 42 | SENP8 conf inactive
CCOc1ccc(N2C(=O)Cc3ccccc3C2=O)cc1	SENP8 block-2 75 | SENP8 conf inactive
COC(=O)c1ccc2nc(Nc3nc4ccc(F)cc4s3)sc2c1	none (no result: SENP8 block-1, SENP7 inh, SENP6 inh)
Nc1nc2ccccc2cc1C(=O)NCc1cccs1	none (no result: SENP8 block-1, SENP7 inh, SENP6 inh)
Cc1cc(SCC(=O)N(C)C2CCCCC2)nc2ccccc12	none
COc1ccc(C(=O)N2CCC(C)(C(=O)O)C2)c(OC)c1 (configuration not stated)	none (no result: SENP8 block-1, SENP7 inh, SENP6 inh)
Cc1ccc(NC(=S)N/N=C/c2c(C)nn(-c3ccccc3)c2N2CCCC2)cc1	none
CCOC(=O)c1cc([N+](=O)[O-])cc([N+](=O)[O-])c1Sc1ncnc2nc[nH]c12	SENP8 block-2 63 (no result: SENP8 block-1, SENP7 inh, SENP6 inh) | SENP8 conf inactive
O=C(C1CCC(=O)N1Cc1ccccc1Cl)N1CCN(c2cccc(Cl)c2)CC1 (configuration not stated)	SENP8 block-2 40 | SENP8 conf inactive
Cc1[nH][nH]c(=O)c1C(c1c(C)[nH][nH]c1=O)c1cn(C)c2ccccc12	SENP8 block-2 77, NRP1-CendR mod 20 (no result: SENP8 block-1, SENP7 inh, SENP6 inh) | SENP8 conf 50
CCN1CCN(C(=O)C(C)Nc2cc(Cl)c(OC)cc2OC)CC1 (configuration not stated)	SENP8 block-2 43.8 | SENP8 conf inactive
COCCN(CCOC)Cc1cc(=O)oc2cc(C)cc(C)c12	none (no result: SENP8 block-1, SENP7 inh, SENP6 inh)
O=[N+]([O-])c1ccc(Cl)cc1Sc1cccc2cccnc12	SENP8 block-2 41.9 | SENP8 conf inactive
Cc1[nH]n(-c2ccccc2)c(=O)c1-c1ccccc1	none
COc1ccc(-c2ccc(-c3noc(-c4ccccc4C)n3)c(OC)n2)cc1	none
CNC(=O)N(c1ccccc1)c1ccccc1	SENP8 block-2 43 | SENP8 conf inactive
COc1cc(C(=O)OC2CC3CCC2(C)C3(C)C)ccc1OC(C)=O (configuration not stated)	SENP8 block-2 61.5 | SENP8 conf inactive
COc1ccc(-c2cc(=O)n(CCC#N)[nH]2)cc1	SENP8 block-2 43 | SENP8 conf inactive
COc1cccc(-c2cc(C(=O)N3CCc4ccccc4C3)no2)c1	SENP8 block-2 58 | SENP8 conf 78
O=C(NCCc1ccccc1)Nc1nnc([C@@H]2C[C@H](O)[C@@H](CO)O2)s1	none (no result: SENP8 block-1, SENP7 inh, SENP6 inh)
COc1ccc(O)c(-c2cc(-c3ccccc3Cl)[nH]n2)c1	none
Cc1ccc(C(=O)NN2C(=O)C3C4c5ccccc5C(c5ccccc54)C3C2=O)cc1 (configuration not stated)	SENP8 block-2 45 | SENP8 conf inactive
O=[N+]([O-])c1cc(S(=O)(=O)N2CCCC2)ccc1N/N=C/c1ccncc1	SENP8 block-2 47 | SENP8 conf inactive
COc1cc([N+](=O)[O-])cc2sc(NC(C)=O)nc12	SENP8 block-2 59 | SENP8 conf inactive
CCOC(=O)c1ccc(NC(=O)CCN2C(=O)C3CC=CCC3C2=O)cc1 (configuration not stated)	SENP8 block-2 34 | SENP8 conf inactive
CC(=O)Nc1ccc(Nc2ncc([N+](=O)[O-])c(Nc3ccc(NC(C)=O)cc3)n2)cc1	SENP8 block-2 44 | SENP8 conf inactive
CCCCn1nnnc1C(c1ccccc1)N1CCN(c2ccccn2)CC1 (configuration not stated)	none (no result: SENP8 block-1, SENP7 inh, SENP6 inh)

Screening results as filed in PubChem BioAssay.
